Key:
[1] = test system: A549; test: Antiproliferative potency determined as inhibitory concentration against A549 cells; type: functional, cell-based; conditions: Homo sapiens
Outline: (§1)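 MTS growth-inhibition assay. Cells seeded at 500-2000/well, attached and grown 48 h, then given agent or vehicle (4% DMSO) for 72 h continuous exposure. A time-zero plate was read. Initial 5-fold dilution screen, then 2-fold dilutions (five concentrations) centred on the estimated GI50, in quadruplicate. Read-out A490 minus A630 with phenazine methanesulfonate as electron acceptor. Mean ± SD, N = 4 over 10 concentrations.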

[2] = Antiproliferative potency determined as inhibitory concentration against MG63 cells; type: functional, cell-based; conditions: Homo sapiens, MG-63; outline: as §1
[3] = Percent competition for binding to preformed microtubules by 4 uM as against 2 uM of 3[H]paclitaxel; type: functional
Outline: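 Microtubules preformed from 2 µM bovine brain tubulin with 20 µM ddGTP in monosodium glutamate, 30 min at 37 °C. Then 2 µM [3H]paclitaxel plus 4 µM agent (final concentrations) was added for 30 min at 37 °C. Samples were centrifuged at 14000 rpm for 20 min at room temperature, and supernatant radioactivity was counted. Bound = total minus free, normalized to the no-inhibitor control.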

[4] = test system: tubulin (Bos taurus); test: Percent assembly of bovine brain tubulin induced by compound at 10 uM versus that caused by 10 uM paclitaxel
[5] = test system: 2008; test: Inhibitory concentration against 2008 (ovarian) cells; type: functional; conditions: Homo sapiens
Outline: (§2)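 Cells plated at 500-2000/well, allowed to attach and grow 48 h, then exposed continuously for 72 h to vehicle (4% DMSO) or agent. Initial screen at 5-fold dilutions; GI50 then set by a repeat screen of five 2-fold dilutions centred on the estimate, in quadruplicate. A time-zero plate was included. Cell number was read by MTS/phenazine methanesulfonate absorbance (490 minus 630 nm). Values are means ± SD, N=4.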

[6] = Inhibitory concentration against […] (breast) cells; type: functional; conditions: Homo sapiens; outline: as §2
[7] = test system: PC-3; test: Inhibitory concentration against PC3 (prostate) cells; type: functional; conditions: Homo sapiens; outline: as §2

Structure (SMILES)	IC50 [1]	IC50 [2]	Activity [3]	Activity [4]	GI50 [5]	GI50 [6]	GI50 [7]
C=C/C=C\C(C)C(OC(N)=O)[C@@H](C)[C@H](O)[C@@H](C)C/C(C)=C\C(C)[C@@H](O)[C@@H](C)/C=C\C(O)C[C@@H]1OC(=O)C(C)=C[C@H]1C (stereo partly drawn)	1.8 nM	–	–	–	–	–	–
C=C/C=C\C(C)C(OC(N)=O)[C@@H](C)[C@H](O)CC/C(C)=C\C(C)[C@@H](O)[C@@H](C)/C=C\C(O)C[C@@H]1OC(=O)[C@H](C)[C@@H](O)[C@H]1C (stereo partly drawn)	–	10 nM	–	–	–	–	–
C=C/C=C\C(C)C(OC(N)=O)[C@@H](C)[C@H](O)C(C)C/C(C)=C\C(C)[C@@H](O)[C@@H](C)/C=C\C(C[C@@H]1OC(=O)[C@H](C)[C@@H](O)[C@H]1C)OC(C)=O (stereo partly drawn)	0.8 nM	–	–	–	–	–	–
C=C/C=C\C(C)C(OC(N)=O)[C@@H](C)[C@H](O)C(C)C/C(C)=C\C(C)[C@@H](OC(C)=O)[C@@H](C)/C=C\C(O)C[C@@H]1OC(=O)[C@H](C)[C@@H](OC(C)=O)[C@H]1C (stereo partly drawn)	164 nM	–	–	–	–	–	–
C=C/C=C\C(C)C(OC(N)=O)[C@@H](C)[C@H](O)C(C)C/C(C)=C\C(C)[C@@H](O)[C@@H](C)/C=C\C(O)C[C@@H]1OC(=O)[C@H](C)[C@@H](OC(C)=O)[C@H]1C (stereo partly drawn)	3.8 nM	–	–	–	–	–	–
C=C/C=C\C(C)C(OC(N)=O)[C@@H](C)[C@H](O)[C@@H](C)C/C=C\C(C)[C@@H](O)[C@@H](C)/C=C\C(O)C[C@@H]1OC(=O)C(C)[C@@H](O)[C@H]1C (stereo partly drawn)	7.8 nM	–	–	–	–	–	–
C=C/C=C\[C@H](C)[C@H](OC(N)=O)[C@@H](C)[C@H](O)CC/C=C\C(C)[C@@H](O)[C@@H](C)/C=C\CC[C@@H]1OC(=O)[C@H](C)[C@@H](OCOC)[C@@H]1C (stereo partly drawn)	–	–	57%	27%	650 nM	870 nM	1800 nM
C=C/C=C\[C@H](C)[C@H](OC(N)=O)[C@@H](C)[C@H](O)CC/C=C\C(C)[C@@H](O)[C@@H](C)/C=C\CC[C@@H]1OC(=O)[C@H](C)[C@@H](O)[C@@H]1C (stereo partly drawn)	–	–	21%	11%	5200 nM	2100 nM	7500 nM
C=C/C=C\[C@H](C)[C@H](OC(N)=O)[C@@H](C)[C@H](O)[C@@H](C)C/C(C)=C\[C@H](C)[C@@H](O)[C@@H](C)/C=C\[C@@H](O)C[C@@H]1OC(=O)[C@H](C)[C@@H](O)[C@H]1C [DISERMOLIDE]	–	–	32%	14%	1500 nM	2600 nM	3000 nM
C=C/C=C\C(C)C(OC(N)=O)[C@@H](C)[C@H](O)C(C)C/C(C)=C\C(C)[C@@H](O)[C@@H](C)/C=C\C(C[C@@H]1OC(=O)[C@H](C)[C@@H](OC(C)=O)[C@H]1C)OC(C)=O (stereo partly drawn)	0.8 nM	–	–	–	–	–	–
C=C/C=C\C(C)C(OC(N)=O)[C@@H](C)[C@H](O)[C@@H](C)C/C(C)=C\C(C)[C@@H](O)[C@@H](C)/C=C\C(O)C[C@@H]1OC(=O)[C@H](C)[C@@H](O)[C@H]1C (stereo partly drawn)	3.8 nM	6 nM	64%	>100%	72 nM	16 nM	67 nM
CC(=O)O[C@H]1C(=O)[C@@]2(C)[C@H]([C@H](OC(=O)c3ccccc3)[C@]3(O)C[C@H](OC(=O)[C@H](O)[C@@H](NC(=O)c4ccccc4)c4ccccc4)C(C)=C1C3(C)C)[C@]1(OC(C)=O)CO[C@@H]1C[C@@H]2O [PACLITAXEL]	1.4 nM	–	37%	100%	9.2 nM	2.4 nM	15 nM
C=C/C=C\C(C)C(OC(N)=O)[C@@H](C)[C@H](O)[C@@H](C)C/C=C/C(C)[C@@H](O)[C@@H](C)/C=C\C(O)C[C@@H]1OC(=O)C(C)[C@@H](O)[C@H]1C (stereo partly drawn)	485 nM	–	–	–	–	–	–
CCCCCC[C@H](OC(N)=O)[C@@H](C)[C@H](O)CC/C=C\C(C)[C@@H](O)[C@@H](C)/C=C\CC[C@@H]1O[C@@H](OC)[C@H](C)[C@@H](OCOC)[C@@H]1C (stereo partly drawn)	–	–	9%	6%	29000 nM	24000 nM	> 50000 nM
C=C/C=C\C(C)C(OC(N)=O)[C@@H](C)[C@H](O)[C@@H](C)C/C(C)=C\C(C)[C@@H](O)[C@@H](C)/C=C\CC[C@@H]1OC(=O)C=C[C@H]1C (stereo partly drawn)	11.4 nM	–	–	–	–	–	–
CCCCCC(C)(C)[C@H](OC(N)=O)[C@@H](C)[C@H](O)CC/C=C\C(C)[C@@H](O)[C@@H](C)/C=C\CC[C@@H]1O[C@@H](OC)[C@H](C)[C@@H](OCOC)[C@@H]1C (stereo partly drawn)	–	–	15%	9%	42000 nM	23000 nM	38000 nM
C=C/C=C\C(C)C(OC(N)=O)[C@@H](C)[C@H](OC(C)=O)C(C)C/C(C)=C\C(C)[C@@H](O)[C@@H](C)/C=C\C(O)C[C@@H]1OC(=O)[C@H](C)[C@@H](OC(C)=O)[C@H]1C (stereo partly drawn)	524 nM	–	–	–	–	–	–
C=C/C=C\[C@H](C)[C@H](OC(N)=O)[C@@H](C)[C@H](O)CC/C=C\C(C)[C@@H](O)[C@@H](C)/C=C\CC[C@@H]1O[C@@H](OC)[C@H](C)[C@@H](OCOC)[C@@H]1C (stereo partly drawn)	–	–	19%	11%	4700 nM	3400 nM	15000 nM
COCO[C@H]1[C@@H](C)[C@H](CC/C=C\[C@H](C)[C@H](O)[C@@H](C)/C=C\CC[C@@H](O)[C@H](C)COC(N)=O)OC(=O)[C@@H]1C	–	–	13%	<5%	> 50000 nM	30000 nM	> 50000 nM

— ChEMBL document CHEMBL1145824, “Simplified discodermolide analogues: synthesis and biological evaluation of 4-epi-7-dehydroxy-14,16-didemethyl-(+)-discodermolides as microtubule-stabilizing agents” (J Med Chem, 2003)
